The values that follow come from ChEMBL document CHEMBL1153264, “(1,2,3-Triazol-4-yl)benzenamines: synthesis and activity against VEGF receptors 1 and 2” (Bioorg Med Chem Lett, 2009).

Test [1] concerns the target Receptor-type tyrosine-protein kinase FLT3 (Homo sapiens) (UniProt P36888). Description: Inhibition of Flt3 at 10 uM.
The target of test [2] is Receptor tyrosine-protein kinase erbB-2 (Homo sapiens) (UniProt P04626). The test can be described thus: Inhibition of ErbB2 at 10 uM.
Test [3] has as its target T1, Vascular endothelial growth factor receptor 2 (Homo sapiens, UniProt P35968). Description: Inhibition of VEGFR2 by HTRF assay in presence of 2 uM ATP. Put shortly: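 HTRF kinase assay with KDR enzyme (3–4 ng) and biotinylated pGAT substrate. ATP added to start, 45 min at RT. Stopped with EDTA/KF buffer plus Eu-cryptate anti-phosphotyrosine antibody, 2 h RT, then HTRF read. IC50 from 10-point log concentration curves, mean of at least two duplicate runs.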

The target in test [4] is Cyclin-dependent kinase 1 (Homo sapiens) (UniProt P06493). The test can be described thus: Inhibition of Cdk1 at 10 uM.
Test [5] addresses Epidermal growth factor receptor (Homo sapiens) (UniProt P00533). Description: Inhibition of EGFR at 10 uM.
In test [6] the target is Glycogen synthase kinase-3 beta (Homo sapiens) (UniProt P49841). Description: Inhibition of GSK3-beta at 10 uM.
The target of test [7] is Hepatocyte growth factor receptor (Homo sapiens) (UniProt P08581). Description: Inhibition of c-Met at 10 uM.
Test [8] concerns the target Cyclin-dependent kinase 2 (Homo sapiens) (UniProt P24941). Description: Inhibition of Cdk2 at 10 uM.
The target of test [9] is Insulin receptor (Homo sapiens) (UniProt P06213). The test can be described thus: Inhibition of IR at 10 uM.
Test [10] concerns the target T1, Vascular endothelial growth factor receptor 2. Description: Inhibition of VEGF-induced phosphorylation of VEGFR2 by cell-based ELISA.
In test [11] the target is T2, Aurora kinase A (Homo sapiens) (UniProt O14965).
T2 sequence (whole entry): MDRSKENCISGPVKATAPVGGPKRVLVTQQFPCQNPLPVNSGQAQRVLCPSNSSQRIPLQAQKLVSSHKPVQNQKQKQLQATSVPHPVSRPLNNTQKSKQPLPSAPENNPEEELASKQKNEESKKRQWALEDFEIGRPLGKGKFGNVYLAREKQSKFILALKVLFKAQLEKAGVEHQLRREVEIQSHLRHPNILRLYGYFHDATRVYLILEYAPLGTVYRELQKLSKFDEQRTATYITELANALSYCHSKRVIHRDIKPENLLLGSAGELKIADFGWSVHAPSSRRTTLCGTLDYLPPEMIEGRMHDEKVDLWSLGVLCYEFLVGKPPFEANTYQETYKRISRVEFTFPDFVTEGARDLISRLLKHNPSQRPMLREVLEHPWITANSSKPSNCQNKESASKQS
The test can be described thus: Inhibition of Aurora A at 10 uM.

The target of test [12] is Aurora kinase B (Homo sapiens) (UniProt Q96GD4). Description: Inhibition of Aurora B at 10 uM.
Test [13] addresses Bcr/Abl fusion protein (Homo sapiens) (UniProt P00519+P11274). Description: Inhibition of Bcr-Abl at 10 uM. It is filed as protein assay.
For test [14], the target named is Proto-oncogene tyrosine-protein kinase Src (Homo sapiens) (UniProt P12931). Description: Inhibition of Src at 10 uM.
A short description of test [15]: Inhibition of Bcr-Abl T315 mutant at 10 uM.
For test [16], the target named is Macrophage-stimulating protein receptor (Homo sapiens) (UniProt Q04912). The test can be described thus: Inhibition of Ron at 10 uM.
The target of test [17] is Serine/threonine-protein kinase PLK1 (Homo sapiens) (UniProt P53350). Description: Inhibition of Plk1 at 10 uM.
Test [18] addresses Vascular endothelial growth factor receptor 1 (Homo sapiens, UniProt P17948). Description: Inhibition of VEGFR1 by HTRF assay. (Time-resolved FRET reads energy transfer from a long-lived donor to a nearby acceptor.)
A short description of test [19]: Inhibition of PKA at 10 uM.
Test [20] has as its target Insulin-like growth factor 1 receptor (Homo sapiens) (UniProt P08069). The test can be described thus: Inhibition of IGF1R at 10 uM.
Test [21] addresses Fibroblast growth factor receptor 1 (Homo sapiens) (UniProt P11362). The test can be described thus: Inhibition of FGFR1 at 10 uM.

The structures appear in SMILES notation. A value given as a limit tells only on which side of the number the result lay.

Bcr/Abl fusion protein (Homo sapiens), sequence (P00519 whole entry, looked up, the tested form may be a part): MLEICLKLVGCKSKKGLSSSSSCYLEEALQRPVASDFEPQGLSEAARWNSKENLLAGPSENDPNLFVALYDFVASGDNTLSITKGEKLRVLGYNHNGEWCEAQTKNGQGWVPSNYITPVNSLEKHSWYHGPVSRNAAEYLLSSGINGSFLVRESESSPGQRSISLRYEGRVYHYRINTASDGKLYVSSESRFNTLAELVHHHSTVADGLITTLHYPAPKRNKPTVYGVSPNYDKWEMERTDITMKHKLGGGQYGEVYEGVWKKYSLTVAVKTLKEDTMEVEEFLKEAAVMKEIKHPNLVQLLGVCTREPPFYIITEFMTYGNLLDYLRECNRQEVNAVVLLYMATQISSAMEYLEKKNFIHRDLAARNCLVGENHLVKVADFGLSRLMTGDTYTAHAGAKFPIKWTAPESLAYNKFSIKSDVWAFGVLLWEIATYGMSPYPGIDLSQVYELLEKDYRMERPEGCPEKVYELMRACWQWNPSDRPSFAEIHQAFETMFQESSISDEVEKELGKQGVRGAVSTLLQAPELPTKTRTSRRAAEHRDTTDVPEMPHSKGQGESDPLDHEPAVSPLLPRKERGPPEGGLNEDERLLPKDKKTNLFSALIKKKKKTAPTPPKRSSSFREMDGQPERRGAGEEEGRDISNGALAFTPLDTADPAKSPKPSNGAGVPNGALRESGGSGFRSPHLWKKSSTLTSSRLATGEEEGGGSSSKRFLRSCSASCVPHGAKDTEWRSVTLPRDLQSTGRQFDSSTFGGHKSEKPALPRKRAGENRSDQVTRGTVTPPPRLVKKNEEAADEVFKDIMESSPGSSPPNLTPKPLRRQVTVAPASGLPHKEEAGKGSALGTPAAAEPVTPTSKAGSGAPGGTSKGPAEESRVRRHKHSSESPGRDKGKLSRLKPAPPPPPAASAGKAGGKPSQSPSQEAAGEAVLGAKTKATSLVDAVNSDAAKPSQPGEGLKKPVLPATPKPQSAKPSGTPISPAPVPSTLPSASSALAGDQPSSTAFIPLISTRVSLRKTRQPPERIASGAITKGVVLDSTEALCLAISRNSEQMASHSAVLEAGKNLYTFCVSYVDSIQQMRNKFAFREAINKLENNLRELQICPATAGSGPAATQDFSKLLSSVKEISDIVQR
Bcr/Abl fusion protein (Homo sapiens), sequence (P11274 whole entry, looked up, the tested form may be a part): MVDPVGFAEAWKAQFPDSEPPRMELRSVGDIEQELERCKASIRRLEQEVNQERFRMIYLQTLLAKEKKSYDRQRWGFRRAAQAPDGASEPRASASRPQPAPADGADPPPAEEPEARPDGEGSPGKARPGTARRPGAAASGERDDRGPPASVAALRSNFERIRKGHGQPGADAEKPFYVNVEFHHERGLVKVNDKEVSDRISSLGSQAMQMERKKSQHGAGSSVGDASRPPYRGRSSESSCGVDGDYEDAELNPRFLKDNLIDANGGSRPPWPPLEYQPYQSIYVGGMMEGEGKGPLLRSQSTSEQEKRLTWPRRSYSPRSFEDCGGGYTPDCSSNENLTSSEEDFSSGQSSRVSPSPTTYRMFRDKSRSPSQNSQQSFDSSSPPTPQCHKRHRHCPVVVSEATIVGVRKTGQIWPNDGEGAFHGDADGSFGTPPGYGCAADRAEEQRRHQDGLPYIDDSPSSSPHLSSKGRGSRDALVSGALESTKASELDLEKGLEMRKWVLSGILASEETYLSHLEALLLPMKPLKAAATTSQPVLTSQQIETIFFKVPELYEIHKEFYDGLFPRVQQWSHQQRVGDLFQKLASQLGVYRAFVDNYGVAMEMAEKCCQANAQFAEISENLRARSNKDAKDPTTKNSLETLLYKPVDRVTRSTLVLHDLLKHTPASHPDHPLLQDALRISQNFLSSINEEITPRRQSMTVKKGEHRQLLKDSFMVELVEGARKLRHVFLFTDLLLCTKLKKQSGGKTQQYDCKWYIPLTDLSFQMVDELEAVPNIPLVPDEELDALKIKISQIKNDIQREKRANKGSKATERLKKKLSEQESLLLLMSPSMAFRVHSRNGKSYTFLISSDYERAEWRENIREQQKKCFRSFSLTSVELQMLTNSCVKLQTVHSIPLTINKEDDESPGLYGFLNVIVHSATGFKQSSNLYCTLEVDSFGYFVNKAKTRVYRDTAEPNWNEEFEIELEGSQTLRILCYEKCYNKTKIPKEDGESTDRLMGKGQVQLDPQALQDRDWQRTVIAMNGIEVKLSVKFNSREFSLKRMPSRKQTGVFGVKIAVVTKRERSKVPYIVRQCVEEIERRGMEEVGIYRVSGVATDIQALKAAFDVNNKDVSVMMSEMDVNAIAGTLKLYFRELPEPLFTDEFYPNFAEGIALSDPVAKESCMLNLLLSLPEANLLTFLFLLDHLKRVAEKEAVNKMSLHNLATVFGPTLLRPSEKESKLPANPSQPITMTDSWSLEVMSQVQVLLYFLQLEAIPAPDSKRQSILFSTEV
Hepatocyte growth factor receptor (Homo sapiens), sequence (P08581 whole entry): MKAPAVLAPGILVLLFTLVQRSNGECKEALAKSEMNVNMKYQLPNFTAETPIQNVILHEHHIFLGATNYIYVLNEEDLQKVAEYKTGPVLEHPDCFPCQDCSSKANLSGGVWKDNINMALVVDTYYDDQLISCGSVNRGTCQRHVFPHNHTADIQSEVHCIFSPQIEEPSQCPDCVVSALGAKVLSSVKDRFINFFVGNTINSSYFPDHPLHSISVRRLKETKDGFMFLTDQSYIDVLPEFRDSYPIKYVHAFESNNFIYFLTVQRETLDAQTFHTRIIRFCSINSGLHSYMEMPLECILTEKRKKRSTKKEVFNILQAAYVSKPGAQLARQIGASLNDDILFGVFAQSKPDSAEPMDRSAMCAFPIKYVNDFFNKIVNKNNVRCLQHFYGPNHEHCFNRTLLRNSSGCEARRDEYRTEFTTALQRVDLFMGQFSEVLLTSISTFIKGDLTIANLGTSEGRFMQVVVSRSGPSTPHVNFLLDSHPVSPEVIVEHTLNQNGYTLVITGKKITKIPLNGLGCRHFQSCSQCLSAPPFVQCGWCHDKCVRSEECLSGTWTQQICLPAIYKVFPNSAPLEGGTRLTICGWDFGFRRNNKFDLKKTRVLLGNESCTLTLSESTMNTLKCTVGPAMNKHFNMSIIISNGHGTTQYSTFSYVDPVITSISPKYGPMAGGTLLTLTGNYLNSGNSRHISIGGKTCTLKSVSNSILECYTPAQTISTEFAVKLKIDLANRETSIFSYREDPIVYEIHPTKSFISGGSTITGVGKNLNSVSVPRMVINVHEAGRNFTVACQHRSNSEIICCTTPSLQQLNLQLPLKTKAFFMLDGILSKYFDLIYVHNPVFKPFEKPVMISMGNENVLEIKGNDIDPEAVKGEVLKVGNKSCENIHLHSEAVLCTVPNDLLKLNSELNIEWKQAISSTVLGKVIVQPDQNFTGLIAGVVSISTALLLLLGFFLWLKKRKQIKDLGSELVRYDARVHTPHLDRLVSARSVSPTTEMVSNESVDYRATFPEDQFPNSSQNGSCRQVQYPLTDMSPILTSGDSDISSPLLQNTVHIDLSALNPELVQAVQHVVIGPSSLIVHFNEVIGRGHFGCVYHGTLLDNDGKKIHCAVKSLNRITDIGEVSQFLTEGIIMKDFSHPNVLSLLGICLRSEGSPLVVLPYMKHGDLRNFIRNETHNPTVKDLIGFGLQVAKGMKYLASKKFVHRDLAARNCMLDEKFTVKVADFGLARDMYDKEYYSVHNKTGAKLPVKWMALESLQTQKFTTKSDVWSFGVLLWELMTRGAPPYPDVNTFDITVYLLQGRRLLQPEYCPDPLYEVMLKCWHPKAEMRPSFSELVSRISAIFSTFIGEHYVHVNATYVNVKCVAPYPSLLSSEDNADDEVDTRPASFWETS
Epidermal growth factor receptor (Homo sapiens), sequence (P00533 whole entry): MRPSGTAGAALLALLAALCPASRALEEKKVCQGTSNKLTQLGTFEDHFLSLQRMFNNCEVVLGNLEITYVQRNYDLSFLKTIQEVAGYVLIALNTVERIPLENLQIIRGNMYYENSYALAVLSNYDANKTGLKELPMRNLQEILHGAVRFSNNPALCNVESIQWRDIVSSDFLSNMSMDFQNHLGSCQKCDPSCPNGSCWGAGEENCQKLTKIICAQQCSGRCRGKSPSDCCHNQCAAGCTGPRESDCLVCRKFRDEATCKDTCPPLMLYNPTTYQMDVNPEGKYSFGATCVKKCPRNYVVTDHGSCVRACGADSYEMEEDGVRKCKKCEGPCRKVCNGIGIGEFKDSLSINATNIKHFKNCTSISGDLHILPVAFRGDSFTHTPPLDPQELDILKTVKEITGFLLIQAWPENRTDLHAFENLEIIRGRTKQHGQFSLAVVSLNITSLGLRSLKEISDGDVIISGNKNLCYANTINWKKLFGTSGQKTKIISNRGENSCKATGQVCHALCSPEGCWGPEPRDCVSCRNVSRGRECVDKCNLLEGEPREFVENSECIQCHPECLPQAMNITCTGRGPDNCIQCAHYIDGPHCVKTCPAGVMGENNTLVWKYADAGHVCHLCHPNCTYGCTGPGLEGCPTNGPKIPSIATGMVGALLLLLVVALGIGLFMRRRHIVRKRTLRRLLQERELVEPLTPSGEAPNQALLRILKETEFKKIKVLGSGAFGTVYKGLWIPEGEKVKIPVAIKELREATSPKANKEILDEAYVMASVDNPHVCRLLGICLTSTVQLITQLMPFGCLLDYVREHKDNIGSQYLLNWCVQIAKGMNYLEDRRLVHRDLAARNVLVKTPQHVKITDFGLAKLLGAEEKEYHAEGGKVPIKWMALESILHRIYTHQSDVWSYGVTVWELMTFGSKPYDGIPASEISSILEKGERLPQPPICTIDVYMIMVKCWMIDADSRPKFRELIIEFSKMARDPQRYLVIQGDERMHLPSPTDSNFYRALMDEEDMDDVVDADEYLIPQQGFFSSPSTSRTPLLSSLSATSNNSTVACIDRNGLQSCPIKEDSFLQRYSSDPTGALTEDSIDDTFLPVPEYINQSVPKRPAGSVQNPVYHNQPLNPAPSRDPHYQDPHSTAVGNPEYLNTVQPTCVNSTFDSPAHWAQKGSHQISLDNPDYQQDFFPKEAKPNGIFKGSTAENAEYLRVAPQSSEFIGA

For orientation: inhibition means how much of the control response was suppressed. As a reminder, the IC50 is the point on the concentration scale where inhibition reaches its midpoint. For `FC(F)(F)c1cc(-n2cc(-c3ccccc3NCc3ccncc3)nn2)ccc1Cl`, the inhibition in [1], in test [2], in [4], in test [5], in test [6] and in test [7] was below 30% in each case. The inhibition in test [8], in test [9], in test [11], in [12], in test [13] and in [14] was below 30% each time. Also, the inhibition in test [15], in [16], in test [17], in test [19], in [20] and in test [21] was below 30% throughout. Also, the IC50 in test [3] is 0.44 µM; in test [10] it was 0.78 µM; in test [18] it was 0.51 µM.

For `FC(F)(F)c1cccc(-n2cc(-c3ccccc3NCc3ccc4c(c3)OCO4)nn2)c1`, the inhibition in test [1], in test [2], in [4], in test [5], in test [6] and in test [7] was below 30% in each case. The inhibition in [8], in test [9], in test [11], in [12], in [13] and in test [14] was below 30% in each case. Besides, the inhibition in test [15], in test [16], in test [17], in test [19], in test [20] and in [21] was below 30% each time. In addition, the IC50 in test [3], in test [10] and in test [18] was above 10 µM each time.

On to `FC(F)(F)Oc1cccc(-n2cc(-c3ccccc3NCc3ccncc3)nn2)c1`, for which the inhibition in test [1], in test [2], in test [4], in [5], in [6] and in test [7] was below 30% each time. The inhibition in test [8], in test [9], in [11], in [12], in test [13] and in test [14] was below 30% each time. The inhibition in [15], in [16], in test [17], in [19], in test [20] and in [21] was below 30% throughout. The IC50 in test [3] was found to be 0.066 µM; in [10], 0.085 µM; in [18], 0.072 µM.

Consider `Clc1cccc(-n2cc(-c3ccccc3NCc3ccc4c(c3)OCO4)nn2)c1`, for which the inhibition in test [1], in test [2], in test [4], in [5], in test [6] and in test [7] was below 30% throughout. Further, the inhibition in test [8], in [9], in test [11], in test [12], in test [13] and in [14] was below 30% each time. For the same compound, the inhibition in test [15], in [16], in test [17], in [19], in test [20] and in test [21] was below 30% each time. Further, the IC50 in [3], in test [10] and in test [18] was above 10 µM each time.

In the case of `c1ccc(-c2cn(-c3ccc4[nH]ncc4c3)nn2)c(NCc2ccncc2)c1`, the inhibition in test [1], in test [2], in test [4], in [5], in test [6] and in [7] was below 30% in each case. Further, the inhibition in [8], in test [9], in [11], in test [12], in test [13] and in [14] was below 30% in each case. For the same compound, the inhibition in [15], in test [16], in [17], in test [19], in [20] and in [21] was below 30% throughout. The IC50 in test [3] was determined as 0.68 µM; in test [10], 2.33 µM; in [18] it was 0.65 µM.

Regarding `CC(C)(C)c1ccc(-n2cc(-c3ccccc3NCc3ccncc3)nn2)cc1`, the inhibition in [1], in [2], in [4], in [5], in test [6] and in [7] was below 30% throughout. Besides, the inhibition in [8], in test [9], in test [11], in test [12], in test [13] and in test [14] was below 30% in each case. The inhibition in test [15], in test [16], in [17], in test [19], in test [20] and in [21] was below 30% throughout. Also, the IC50 in [3] worked out at 0.61 µM; in test [10] it was 1.63 µM; in test [18] it was 0.53 µM.

Take `FC(F)(F)c1ccc(-n2cc(-c3ccccc3NCc3ccncc3)nn2)cc1Cl`: the inhibition in test [1], in [2], in test [4], in [5], in test [6] and in test [7] was below 30% each time. Further, the inhibition in test [8], in test [9], in test [11], in test [12], in test [13] and in test [14] was below 30% each time. Moreover, the inhibition in test [15], in [16], in test [17], in test [19], in test [20] and in test [21] was below 30% each time. In addition, the IC50 in test [3] is 0.93 µM; in test [10] it was 2.92 µM; in test [18], 1.13 µM.

`Clc1cccc(-n2cc(-c3ccccc3NCc3ccnc4ccccc34)nn2)c1`: the inhibition in test [1], in test [2], in test [4], in test [5], in test [6] and in test [7] was below 30% each time. Further, the inhibition in [8], in test [9], in test [11], in [12], in test [13] and in [14] was below 30% in each case. Moreover, the inhibition in test [15], in test [16], in test [17], in test [19], in [20] and in test [21] was below 30% each time. Moreover, the IC50 in test [3] was found to be 0.19 µM; in [10], 0.27 µM; in [18] it was 0.17 µM.
